Screening data as filed in PubChem.
NALP3 yeast inh = NALP3 inhibition in yeast; Yeast reconstituted NLRP3/ASC/caspase-1, beta-gal luminescence, 24 h; 330,000 compounds, 0.39% hits; AID 2825; inhibition, % at 10 µM;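 active means inhibition of 50% or more; inactive means inhibition below 50%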
T cruzi inh = T. cruzi replication inhibition; T. cruzi beta-gal in NIH3T3, luminescence, 90 h; inhibition, % (concentration not given with the values); 300,000 compounds, 1.4% hits;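 active means mean inhibition across valid replicates above about 55%, limit read from the data; inconclusive means mean below that limit but half or more replicates reach it; inactive means mean below it, under half of replicates reach it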;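 further: signal also drops with host cell toxicity which is not excluded here; higher percent means less beta-gal luminescence so fewer parasites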
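System: Mouse NIH/3T3 fibroblasts infected with β-gal-expressing T. cruzi Tulahuen C4 | Quantity: NIH/3T3 cells, 5,000 per well | Reagent: 5000 reporter trypomastigotes per well | Dosing: Compound pinned at 50 nL/well, DMSO | Schedule: 3 h host attachment, then at least 90 h co-culture | Detection: GalScreen luminescence, 60 min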
L major viab = reduces viability of Leishmania major promastigotes. resazurin fluorescence viability. inhibition, % at 10 µM. 200,000 compounds, 9% hits. AID 1063; in the data active means inhibition above about 50%;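 further: promastigotes grown with compound for 44 hours at 28 °C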
PolyA inhibitor = yeast polyadenylation inhibition; activity score, % at 12 µM; 300,000 compounds, 0.02% hits; S. cerevisiae SKY197-pL101 polyadenylation reporter, beta-gal luminescence; efflux-impaired pdr1/pdr3 knockout yeast; score 100 = 6 SD above DMSO;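 active means lowest replicate activity score at least 50, where 100 means six control SD above control mean; inconclusive means lowest score under 50 but half or more replicates reach 50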;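 further: yeast exposed to compound for 9 h at 30 °C; higher score means more reporter readthrough which indicates perturbed polyadenylation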
NALP1 inh = NALP1 inhibition; S. cerevisiae NALP1/ASC/caspase-1 growth, X-gal OD620, 72 h; inhibition, % at 10 µM; 280,000 compounds, 0.61% hits; AID 2071; in the data active means inhibition mostly above about 24%, no sharp cut-off; inactive means mostly below about 32%
Calb FLC = affects C. albicans growth with fluconazole; growth inhibition, % (no concentration beside the values); C. albicans CaCi-2 + fluconazole, Alamar Blue growth, 48 h; AID 1979; 300,000 compounds, 0.57% hits;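 active means growth inhibition above about 58% in most replicates, limit read from the data, passing the limit was not always enough; inconclusive means exactly half the replicates above a set limit; inactive means most replicates below a set limit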;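 further: all wells also contain fluconazole at 8 µg/ml as a sub-toxic cotreatment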
Each line names hits and unclear results; the compound was inactive in the other large screens. The full list was thinned out, with hits kept by preference.

Cc1cc(C)c2c(CN3CCN(Cc4ccc5c(c4)OCO5)CC3)cc(=O)oc2c1C	none
O=Cc1cnc(N2CCN(c3ccccc3)CC2)s1	NALP1 inh 39
CCOC(=O)C1(CCOc2ccccc2)CCN(Cc2cccn2-c2cccnc2)CC1	T cruzi inh 60.1
O=C(Nc1cccn(Cc2c(F)cccc2Cl)c1=O)NC1CCCCC1	L major viab 80
COc1ccc(C(=O)N/N=C/c2ccc(OC)c(OS(=O)(=O)c3ccccc3)c2)cc1	L major viab 91.4
C#CCOCCOCCOCCNc1nc(N2CCN(C(=O)CCCCCCCCCCNC(=O)Cn3cc(C[C@@H](C)O)nn3)CC2)nc(N2CCN(C(=O)CCCCCCCCCCNC(=O)[C@H](CCCN=C(N)N)n3cc(C[C@@H](C)CC)nn3)CC2)n1	T cruzi inh 66 (no result: L major viab, NALP1 inh)
COC(=O)c1scc(C)c1N/N=C(\C)c1ccc(F)cc1	NALP1 inh 42
Nc1c(C(=O)Nc2ccccc2)c2nc3ccccc3nc2n1-c1ccc(O)cc1	T cruzi inh 59, PolyA inhibitor inconclusive (no result: L major viab)
CCOC(=O)C1=C(C(F)(F)F)Nc2ncnn2C1c1cc(OC)ccc1OC (configuration not stated)	none
C=CCNc1nc(N2CCCC2)nc2ccccc12	L major viab 100
Cc1ncc(CO)c(/C=N/NC(=O)c2ccc(Br)cc2)c1O	L major viab 97.7
COc1ccc(CCNC(=O)c2cc(-c3ccc(C)c(C)c3O)n[nH]2)cc1OC	L major viab 93
O=C(Nc1cnn(C23CC4CC(CC(C4)C2)C3)c1)c1cc(-c2ccccc2)on1	T cruzi inh 60.8
O=C(CSc1nc(SCC(=O)NCc2ccccc2)n(-c2ccccc2)n1)NCc1ccccc1	L major viab 94.2
CCOC(=O)c1ccc(NC(=O)COc2ccccc2CNCCc2ccccc2)cc1	L major viab 101
O=C(Cn1ncc2c1-c1ccccc1OC2)Nc1ccc(Cl)cn1	none
CCNC(=S)N(CCc1ccccc1C)Cc1cc2cc(OC)c(OC)cc2[nH]c1=O	L major viab 75
COc1ccc(NC(=S)N(CCCN2CCCC2)Cc2cccn2Cc2ccc(Cl)cc2)cc1Cl	L major viab 100.5
Cc1cccc(Cc2cnc(N3C(=N)SC(C)C3=O)s2)c1 (configuration not stated)	T cruzi inh 68, Calb FLC 94
COc1ccc(/C=C2\CCC/C(=C\C=N\N(C)C)C2=O)cc1	L major viab 93
Cc1ccc(NC(=O)CN2C(=O)NC(C)(c3ccc(Cl)cc3)C2=O)cc1S(=O)(=O)N1CCOCC1 (configuration not stated)	L major viab 56 (no result: NALP1 inh)
CN(c1ccccc1)S(=O)(=O)c1ccc(Cl)c(C(=O)Nc2ccc(-c3nc4ccccc4[nH]3)cc2)c1	T cruzi inh 57.0, L major viab 95.7, Calb FLC inconclusive (no result: NALP1 inh)
CC(C)(C)NC(=S)Nc1ccc(Br)cc1	none
O=C(Cc1ccc(F)cc1)NCCc1ccccc1	none
Cc1ccc(S(=O)(=O)N2[C@@H](c3cccc(Cl)c3)C(C(=O)O)=CC[C@H]2c2cccs2)cc1	none (no result: T cruzi inh, L major viab, PolyA inhibitor, NALP1 inh, Calb FLC)
COc1ccc(CCN(C(=O)c2ccco2)C(C(=O)NC2CCCC2)c2ccncc2)cc1OC (configuration not stated)	none
OC(COCC1COc2ccccc2O1)CN1CCN(c2ccccn2)CC1 (configuration not stated)	L major viab 70.4
C[n+]1c(/C=C/c2ccc(O)cc2)ccc2ccccc21	none (no result: L major viab)
O=S(=O)(c1ccc(Cl)cc1)N1CCC(N2CCOCC2)CC1	L major viab 91
Cc1cccc(OCCCCCn2ccnc2)c1	T cruzi inh 57.5, L major viab 99.7
Cc1cc(C)cc(NC(=O)CSCc2nc3c(nnn3Cc3ccc(F)cc3)c(=O)[nH]2)c1	none (no result: NALP1 inh)
CCOC(=O)c1cc(-c2ccc(/C=N\n3cnnc3)o2)ccc1Cl	none
O=C(NCCc1cccs1)C12CN(Cc3ccccc3)CC1C(c1cccc([N+](=O)[O-])c1)=NO2 (configuration not stated)	none
CCOC(=O)c1c(NC(=O)C(=O)N/N=C/c2ccccc2OC)sc2c1CCCCC2	none
CCOC(=O)C1=C(Nc2ccc(C)cc2)CC(C)(O)C(C(=O)OCC)C1c1ccccc1 (configuration not stated)	none
N#C/C(=C\c1cccc([N+](=O)[O-])c1)C(=O)NCc1ccc(Cl)cc1	L major viab 51 (no result: NALP3 yeast inh, T cruzi inh, PolyA inhibitor, Calb FLC)
CS(=O)(=O)Nc1ccc(S(=O)(=O)N2CCCCCC2)cc1	none (no result: L major viab)
CC(Sc1nnc(NC2CCCCC2)s1)C(=O)Nc1ccc2c(c1)C(=O)c1ccccc1C2=O (configuration not stated)	L major viab 66
CCN1C(=S)SC(=O)C1=C1C=C(C)N(Cc2ccco2)C(C)=C1	PolyA inhibitor inconclusive
O=C(NNC(=O)c1cc(-c2ccc(Cl)cc2Cl)nc2ccccc12)Nc1ccccc1	L major viab 70
CCc1cc(=O)oc2c(C)c(OCC(=O)NCCCN3CCCC3=O)ccc12	none (no result: L major viab)
Cc1cc(OC(C)C(=O)NCC2CCC(C(=O)O)CC2)c2c(C)c(C)c(=O)oc2c1 (configuration not stated)	none (no result: L major viab)
CCOC(=O)C1(CCCc2ccccc2)CCN(S(=O)(=O)N(C)C)CC1	none (no result: L major viab)
CC(=O)Nc1ccc(OCC(O)Cn2c3ccccc3c3ccccc32)cc1 (configuration not stated)	L major viab 85
Cc1nn(-c2ccccc2)c(N2CCCC2)c1/C=N/O	L major viab 72
COc1ccc(NC(=O)C2CC(=O)N(Cc3ccco3)C2)cc1Cl (configuration not stated)	none (no result: T cruzi inh, L major viab, PolyA inhibitor, NALP1 inh, Calb FLC)
O=C(N/N=C/c1cc(Cl)cc([N+](=O)[O-])c1O)c1ccc2c(c1)OCO2	T cruzi inh 57 (no result: L major viab)
O=C(c1cc(N2C(=O)C3C4CCC(C4)C3C2=O)ccc1Cl)N1CCN(c2ccccc2)CC1 (configuration not stated)	L major viab 72
O=C(CC(=O)Nc1ccccc1)Nc1ccccc1	none (no result: L major viab, NALP1 inh)
Cc1cc(NC(=O)CN(C)CC(=O)Nc2ccc(Cl)cc2)no1	none (no result: T cruzi inh, L major viab, PolyA inhibitor, NALP1 inh, Calb FLC)
CCO[C@H]1OC(C(=O)Nc2ccccc2)=C[C@@H](c2ccc(C(F)(F)F)cc2)[C@@H]1CCCO	none
CCOC(=O)c1c(C)n(C)c2ccc(OCC(O)CNCCc3ccccc3)cc12 (configuration not stated)	T cruzi inh 55 (no result: L major viab)
CC1(C)CC2(CCCN(C(=S)Nc3ccccc3)C2)CCO1 (configuration not stated)	none (no result: L major viab)
Cc1ccc(-c2nn(-c3ccccc3)cc2C(=O)Nc2ccc(C)c(S(=O)(=O)N3CCOCC3)c2)cc1	T cruzi inh 72.9
COc1ccc(NC(=O)c2[nH]c(C)c(C(C)=O)c2C)cc1Cl	none
O=C(c1cc2c(s1)CCCC2)N1CCN(S(=O)(=O)c2ccccc2C(F)(F)F)CC1	L major viab 77
CCOc1c(OC(C)=O)ccc(/C=C/c2ccc3cccc(OC(C)=O)c3n2)c1[N+](=O)[O-]	none
CC(C)N1C(=O)/C(=C\c2nc3ccccc3c(=O)[nH]2)c2ccccc21	L major viab 100.2 (no result: NALP3 yeast inh, T cruzi inh, PolyA inhibitor, Calb FLC)
COc1ccc(NC(=O)c2c(N)no[n+]2[O-])cc1	Calb FLC 101.4
O=C1C(Nc2ccccc2)=C/C(=N/S(=O)(=O)c2cccs2)c2ccccc21	T cruzi inh 60, L major viab 101 (no result: NALP3 yeast inh)
CC1=CC(C)(C)NC(=S)N1c1cccc2ccccc12	none
COc1cc(CN2CCN(c3cccc(C)c3C)CC2)cc([N+](=O)[O-])c1O	L major viab 71
